# ASAP1 GAP inh: inhibitors of human ASAP1 ArfGAP activity, primary screen, biochemical, fluorescence polarization. Arf-GAP with SH3 domain, ANK repeat and PH domain-containing protein 1 (Homo sapiens), …. inhibition, % at 16.5 µM. hit rate 0.19% among 360,000. ASAP1-stimulated ARF1 GTP hydrolysis, GDP FP detection; in the data active = inhibition above about 25%;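 also: 0% = vehicle with enzyme and substrate and 100% = no enzyme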
# TDP2 inh: human TDP2 enzyme inhibitors, primary screen, biochemical, epi absorbance, recombinant enzyme | T5PNP hydrolysis, p-nitrophenol absorbance 415 nm | inhibition, % at 12.8 µM | hit rate 0.34% among 370,000 | AID 720702, 2013;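 active = inhibition above the mean of all tested compounds plus 3 SD, set per campaign, cut at about 25% in these data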;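 also: 0% = DMSO with enzyme and 100% = buffer with substrate but no TDP2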
#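 test system = human TDP2 enzyme | input = TDP2 enzyme at 120 nM final | medium = 50 mM Tris-HCl pH 7.5 with Mg2+, KCl, DTT, BSA | also added = T5PNP substrate, 5 mM | times = 2 h at 37 °C | technique = epi absorbance | benchmarks = high control without enzyme, low control DMSO plus TDP2 | replication = each compound tested once, singlicate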
# UHRF1 MBD2 ctr: UHRF1 methylated DNA binding inhibitors, primary screen, counter-screen for MBD2 inhibitor project, biochemical, TR-FRET, human UHRF1, single concentration. E3 ubiquitin-protein ligase UHRF1 (Homo sapiens), Q96T88. UHRF1 binding to methylated oligo. inhibition, % at 4.4 µM. hit rate 0.75% among 370,000. AID 687016, 2013; in the data active = inhibition above about 21%;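 also: UHRF1 SRA domain binding a hemimethylated CpG hairpin DNA probe; 0% = median of test compound wells and 100% = reference inhibitor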
# ARFGAP1 inh: inhibitors of rat ARFGAP1 GAP activity, primary screen, biochemical, fluorescence polarization, GDP tracer. ADP-ribosylation factor GTPase-activating protein 1 (Rattus norvegicus), Q62848. Arfgap1-stimulated ARF1 GTP hydrolysis, GDP FP detection. inhibition, % at 16.5 µM. hit rate 0.26% among 360,000;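 active = inhibition above a per-plate limit, mean inhibition of low control wells plus 3 SD, cut at about 25% in these data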;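 also: 0% = DMSO wells with enzyme and 100% = wells lacking Arfgap1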
# Target sequence (Q62848 1-136 limits assumed): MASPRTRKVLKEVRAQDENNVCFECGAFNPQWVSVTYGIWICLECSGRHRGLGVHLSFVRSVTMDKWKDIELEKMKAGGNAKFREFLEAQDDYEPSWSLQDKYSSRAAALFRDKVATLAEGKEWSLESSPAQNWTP
#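 System: truncated rat Arfgap1 GAP domain / Benchmarks: high control wells lacking Arfgap1, low control full reaction with DMSO / Times: compound-enzyme preincubation 20 min, reaction 120 min, detection 60 min, 25 °C / Repeats: one replicate per compound / Also added: human ARF1(Δ1-17)-GTP substrate / Measured by: Tracer-displacement fluorescence polarization with EDTA stop, 620/688 nm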
# MBD2 inh: inhibitors of MBD2 binding to methylated DNA, primary screen, biochemical, TR-FRET, DNA-binding domain, human. Methyl-CpG-binding domain protein 2 (Homo sapiens), Q9UBB5. MBD2 binding to methylated oligonucleotide. inhibition, % at 4.4 µM. hit rate 0.31% among 370,000. AID 686964, 2013; in the data active = inhibition above about 13%
# LEDGF integ inh: blockers of LEDGF/p75-dependent integrase strand transfer – biochemical, TR-FRET, high throughput, primary screen; inhibition, % at 3.7 µM; AID 743269, 2014; TR-FRET IN-LEDGF/p75 DNA integration, Eu/Cy5; hit rate 0.64% among 370,000;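 active = inhibition above the screen-wide mean plus 3 SD, cut at about 13% in these data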;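 also: signal is the Cy5 over europium emission ratio at 671 and 618 nm; 0% = plate median of compound wells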
# ASAP1 GAP conf: ASAP1 GAP activity inhibitors, confirmation, biochemical, fluorescence polarization, human, triplicate | shares compounds with ASAP1 GAP inh | ASAP1-stimulated Arf1 GTPase, GDP fluorescence polarization | hit rate 37% among 620 | inhibition, % at 16.5 µM;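 active = mean inhibition over triplicates exceeds the hit threshold derived for the earlier primary screening run, cut at about 25% in these data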
# An asterisk follows results filed as active; · = not tested or not shown. Only some compounds are listed: those with a hit (about 2% of all), similar ones and a draw of the others.
SMILES,ASAP1 GAP inh,TDP2 inh,UHRF1 MBD2 ctr,ARFGAP1 inh,MBD2 inh,LEDGF integ inh,ASAP1 GAP conf
CC(OC(=O)c1n[nH]c2ccccc12)C(=O)NC1CCCCC1C (centres undefined),8,4,-1,1,5,-4,·
Cc1cccc(OCc2nnc(SCC(=O)Nc3ccc(N4CCOCC4)cc3)o2)c1,32*,-6,1,3,-1,-1,2
O=[N+]([O-])c1ccc(OCCOc2ccccc2/C=N/n2cnnc2)cc1,37*,5,0,-2,-3,-2,46*
COC(=O)c1ccc2nc(-c3ccco3)c(Cc3ccccc3C(F)(F)F)n2c1,-2,-2,19,7,2,2,·
Cc1ccc(NC(=O)COc2ccc(CCO)cc2-n2nc3ccccc3n2)cc1C,26*,0,7,5,5,1,-1
CC(C)(C)OC(=O)NCc1cc(F)ccc1/C=C/S(=O)(=O)NC1CCCC1,·,-15,3,·,-4,7,·
O=[N+]([O-])c1cc(C(F)(F)F)ccc1NCCc1c[nH]c2ccc(O)cc12,26*,2,-4,3,-3,5,12
COc1ccc(/C=N/Nc2ccc([N+](=O)[O-])cc2)cc1O,25*,-20,2,22,1,3,31*
CC1CCc2c(sc(NC(=O)/C=C/c3cccs3)c2C(=O)O)C1 (centres undefined),-3,-7,-2,-3,-2,31*,·
CCCSc1nnc(-c2ccco2)n1C,·,-8,1,·,-3,-3,·
N#Cc1ccccc1N1CCN(C(=O)C2CCN(c3ncnc4c3sc3cccc(F)c34)CC2)CC1,·,-5,-3,·,0,2,·
COC(=O)[C@@]12CCCCC3=C1N(CCC3)C(=O)[C@H]2CC(=O)NCc1ccccc1,·,0,0,·,1,-2,·
CC1CC(C)CN(C(=O)c2cccc(N3C(=O)c4ccccc4C3=O)c2)C1 (centres undefined),25*,-24,1,-6,-4,5,8
O=C(Nc1ccccc1)Nc1nc2ncccn2c1-c1ccc(F)c(F)c1,·,8,-1,·,3,-4,·
Cc1ccc(-c2nnc(N(C)C(=O)c3cccnc3)s2)cn1,26*,-4,1,1,1,-2,9
CN(C(=O)CSc1nncn1C)C1CCCN(Cc2ccccc2F)C1 (centres undefined),31*,4,0,15,-5,-2,1
CC[n+]1c(/C=C/C=C/N(C(C)=O)c2ccccc2)sc2ccccc21,45*,5,-20,23,-8,17*,44*
COC(=O)c1ccc(CN2CC3CC(c4ccccc4)N4CCCC34C2=O)cc1 (centres undefined),·,1,-2,·,-6,-1,·
COc1cc(/C=C/C(=O)OCC(=O)NC(=O)NC(C)C)ccc1OCC#N,-3,-3,-3,-5,1,0,·
CCOc1ccccc1N1CCN(Cc2ccc(OC)c(OC)c2)CC1,-9,13,23*,5,2,-2,·
CCCc1cc(=O)[nH]c2nnc(SCC(=O)Nc3ccc(NC(C)=O)cc3)n12,-6,-7,2,-5,4,-4,·
COCCn1nnnc1C(c1ccc(OC)c(OC)c1)N1CCc2ccccc21 (centres undefined),4,-5,-4,2,4,-7,·
COc1ccc(Cl)cc1S(=O)(=O)NCc1cccnc1,26*,0,-1,11,-2,2,8
